Assay results from ChEMBL document CHEMBL5724801, “EUbOPEN Chemogenomics Library - Multiplex” (2024).
“And” between values parts separate entries of the source, which are not always exact repeats. Identical values can stand only once.

Columns and labels:
Fibroblast = assay: Multiplex assay against human fibroblast; assay type: toxicity, cell-based
How it was run: (§1)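 Cells were classed with CellPathfinder machine-learning gating, first as Hoechst high-intensity objects or normal cells, then (normal cells) as healthy, pyknosed or fragmented nuclei, and finally (pyknosed cells) as mitotic or apoptotic. Staining of live cells at seeding used Hoechst33342, BioTracker Green Microtubule Cytoskeleton Dye, MitoTracker Red and Annexin V Alexa Fluor 680, with imaging on a CQ1 microscope at 37°C and 5% CO2 after compound addition. Tubulin, mitochondrial-mass and membrane-permeability phenotypes are per cents of healthy-nucleus cells.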

HEK-293T = assay: Multiplex assay against HEK293T; assay type: toxicity, cell-based; settings: human; how it was run: as §1
[1] = 12 h, 1 µM, compound concentration 1 uM
[2] = 12 h, 10 µM, compound concentration 10 uM
[3] = 24 h, 1 µM, compound concentration 1 uM
[4] = 24 h, 10 µM, compound concentration 10 uM
[5] = 48 h, 1 µM, compound concentration 1 uM
[6] = 48 h, 10 µM, compound concentration 10 uM

CC(C)(C)c1cc(NC(=O)Nc2ccc(-c3cn4c(n3)sc3cc(OCCN5CCOCC5)ccc34)cc2)no1 [QUIZARTINIB]
Population Apoptotic (%) (Fibroblast; [1]): 42% and 41% | Population Fragmented Nuclei (%) (Fibroblast; [1]): 16% and 24% | Population Healthy Nuclei (%) (Fibroblast; [1]): 65% and 52% | Population Hoechst High Intensity Objects (%) (Fibroblast; [1]): 2% | Population Membrane Permeable-Phenotype (%) (Fibroblast; [1]): 0% and 1% | Population Mitochondria Different-Phenotype (%) (Fibroblast; [1]): 7% and 5% | Population Mitotic Cells (%) (Fibroblast; [1]): 57% and 58% | Population Normal (%) (Fibroblast; [1]): 97% | Population Pyknosed Nuclei (%) (Fibroblast; [1]): 17% and 23% | Population Tubulin-Different-Phenotype (%) (Fibroblast; [1]): 31% and 41% | Total Cell Count (Fibroblast; [1]): 150 and 137 | Population Apoptotic (%) (Fibroblast; [2]): 43% and 48% | Population Fragmented Nuclei (%) (Fibroblast; [2]): 34% and 35% | Population Healthy Nuclei (%) (Fibroblast; [2]): 56% and 45% | Population Hoechst High Intensity Objects (%) (Fibroblast; [2]): 3% and 5% | Population Membrane Permeable-Phenotype (%) (Fibroblast; [2]): 0% and 5% | Population Mitochondria Different-Phenotype (%) (Fibroblast; [2]): 10% and 5% | Population Mitotic Cells (%) (Fibroblast; [2]): 56% and 51% | Population Normal (%) (Fibroblast; [2]): 96% and 94% | Population Pyknosed Nuclei (%) (Fibroblast; [2]): 8% and 18% | Population Tubulin-Different-Phenotype (%) (Fibroblast; [2]): 75% and 70% | Total Cell Count (Fibroblast; [2]): 190 and 162 | Population Apoptotic (%) (Fibroblast; [3]): 58% and 42% | Population Fragmented Nuclei (%) (Fibroblast; [3]): 14% and 25% | Population Healthy Nuclei (%) (Fibroblast; [3]): 72% and 61% | Population Hoechst High Intensity Objects (%) (Fibroblast; [3]): 1% and 3% | Population Membrane Permeable-Phenotype (%) (Fibroblast; [3]): 0% and 2% | Population Mitochondria Different-Phenotype (%) (Fibroblast; [3]): 6% | Population Mitotic Cells (%) (Fibroblast; [3]): 41% and 57% | Population Normal (%) (Fibroblast; [3]): 98% and 96% | Population Pyknosed Nuclei (%) (Fibroblast; [3]): 12% and 13% | Population Tubulin-Different-Phenotype (%) (Fibroblast; [3]): 32% and 44% | Total Cell Count (Fibroblast; [3]): 137 and 152 | Population Apoptotic (%) (Fibroblast; [4]): 75% and 39% | Population Fragmented Nuclei (%) (Fibroblast; [4]): 33% and 40% | Population Healthy Nuclei (%) (Fibroblast; [4]): 57% and 46% | Population Hoechst High Intensity Objects (%) (Fibroblast; [4]): 1% and 4% | Population Membrane Permeable-Phenotype (%) (Fibroblast; [4]): 0% and 1% | Population Mitochondria Different-Phenotype (%) (Fibroblast; [4]): 21% and 10% | Population Mitotic Cells (%) (Fibroblast; [4]): 25% and 60% | Population Normal (%) (Fibroblast; [4]): 98% and 95% | Population Pyknosed Nuclei (%) (Fibroblast; [4]): 8% and 13% | Population Tubulin-Different-Phenotype (%) (Fibroblast; [4]): 71% and 70% | Total Cell Count (Fibroblast; [4]): 190 and 179 | Population Apoptotic (%) (Fibroblast; [5]): 75% and 42% | Population Fragmented Nuclei (%) (Fibroblast; [5]): 19% and 30% | Population Healthy Nuclei (%) (Fibroblast; [5]): 71% and 60% | Population Hoechst High Intensity Objects (%) (Fibroblast; [5]): 8% and 3% | Population Membrane Permeable-Phenotype (%) (Fibroblast; [5]): 0% and 1% | Population Mitochondria Different-Phenotype (%) (Fibroblast; [5]): 5% and 8% | Population Mitotic Cells (%) (Fibroblast; [5]): 25% and 57% | Population Normal (%) (Fibroblast; [5]): 91% and 96% | Population Pyknosed Nuclei (%) (Fibroblast; [5]): 9% | Population Tubulin-Different-Phenotype (%) (Fibroblast; [5]): 38% and 34% | Total Cell Count (Fibroblast; [5]): 145 and 158 | Population Apoptotic (%) (Fibroblast; [6]): 79% and 60% | Population Fragmented Nuclei (%) (Fibroblast; [6]): 30% and 44% | Population Healthy Nuclei (%) (Fibroblast; [6]): 56% and 50% | Population Hoechst High Intensity Objects (%) (Fibroblast; [6]): 7% and 3% | Population Membrane Permeable-Phenotype (%) (Fibroblast; [6]): 0% and 2% | Population Mitotic Cells (%) (Fibroblast; [6]): 20% and 40% | Population Normal (%) (Fibroblast; [6]): 92% and 96% | Population Pyknosed Nuclei (%) (Fibroblast; [6]): 13% and 5% | Population Tubulin-Different-Phenotype (%) (Fibroblast; [6]): 74% and 59% | Total Cell Count (Fibroblast; [6]): 195 | Population Apoptotic (%) (HEK-293T; [1]): 27% and 34% | Population Fragmented Nuclei (%) (HEK-293T; [1]): 5% | Population Healthy Nuclei (%) (HEK-293T; [1]): 83% and 80% | Population Hoechst High Intensity Objects (%) (HEK-293T; [1]): 10% and 6% | Population Membrane Permeable-Phenotype (%) (HEK-293T; [1]): 0% | Population Mitochondria Different-Phenotype (%) (HEK-293T; [1]): 40% and 58% | Population Mitotic Cells (%) (HEK-293T; [1]): 72% and 65% | Population Normal (%) (HEK-293T; [1]): 89% and 93% | Population Pyknosed Nuclei (%) (HEK-293T; [1]): 11% and 14% | Population Tubulin-Different-Phenotype (%) (HEK-293T; [1]): 35% and 26% | Total Cell Count (HEK-293T; [1]): 377 and 345 | Population Apoptotic (%) (HEK-293T; [2]): 53% and 73% | Population Fragmented Nuclei (%) (HEK-293T; [2]): 7% | Population Healthy Nuclei (%) (HEK-293T; [2]): 71% | Population Hoechst High Intensity Objects (%) (HEK-293T; [2]): 23% and 12% | Population Membrane Permeable-Phenotype (%) (HEK-293T; [2]): 0% | Population Mitochondria Different-Phenotype (%) (HEK-293T; [2]): 78% and 81% | Population Mitotic Cells (%) (HEK-293T; [2]): 46% and 26% | Population Normal (%) (HEK-293T; [2]): 76% and 87% | Population Pyknosed Nuclei (%) (HEK-293T; [2]): 21% | Population Tubulin-Different-Phenotype (%) (HEK-293T; [2]): 68% and 63% | Total Cell Count (HEK-293T; [2]): 324 and 293 | Population Apoptotic (%) (HEK-293T; [3]): 41% and 38% | Population Fragmented Nuclei (%) (HEK-293T; [3]): 7% and 5% | Population Healthy Nuclei (%) (HEK-293T; [3]): 84% | Population Hoechst High Intensity Objects (%) (HEK-293T; [3]): 6% and 4% | Population Membrane Permeable-Phenotype (%) (HEK-293T; [3]): 0% | Population Mitochondria Different-Phenotype (%) (HEK-293T; [3]): 26% and 40% | Population Mitotic Cells (%) (HEK-293T; [3]): 58% and 61% | Population Normal (%) (HEK-293T; [3]): 93% and 95% | Population Pyknosed Nuclei (%) (HEK-293T; [3]): 7% and 10% | Population Tubulin-Different-Phenotype (%) (HEK-293T; [3]): 21% and 17% | Total Cell Count (HEK-293T; [3]): 491 and 440
